Assay [1] is described as follows: Cytotoxicity against human 3AO cells assessed as growth inhibition after 24 hrs by MTT assay. The assay is classed as functional, cell-based. The gist of the method:
(§1)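 Cells seeded at 8000/well in RPMI-1640 with 10% heat-inactivated FBS and left to adhere 10 h. Compound then added in RPMI-1640 with 1% FBS and 0.1% DMSO for 24 h at 37 °C. MTT added for 4 h, formazan dissolved in DMSO, OD read at 590 nm. Inhibition calculated relative to control and zero-setting wells; IC50 derived from inhibition ratios; two experiments in triplicate.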
Background: Formazan colour is commonly taken as a measure of viable cells.

The subject of the next assay is K562. Description: Cytotoxicity against human K562 cells assessed as growth inhibition after 24 hrs by MTT assay. It is filed as functional, cell-based. The following applies: K562, 24 h. The essentials: as §1
In a further assay the test system is HeLa. The assay can be described thus: Cytotoxicity against human HeLa cells assessed as growth inhibition after 24 hrs by MTT assay. It is filed as functional, cell-based. The essentials: as §1
A short description of assay [2]: Cytotoxicity against human PC3 cells assessed as growth inhibition after 24 hrs by MTT assay. The assay is classed as functional, cell-based. As to conditions: PC-3, 24 h. The essentials: as §1
A short description of assay [3]: Cytotoxicity against human BEAS2B cells assessed as growth inhibition after 24 hrs by MTT assay. The assay is classed as cell-based. The following applies: BEAS-2B. The essentials:
as §1

A further assay concerns MCF7. The assay can be described thus: Cytotoxicity against human MCF7 cells assessed as growth inhibition after 24 hrs by MTT assay. The assay is classed as functional, cell-based. As to conditions: MCF7, 24 h. The gist of the method:
as §1

Assay [4] addresses Vascular endothelial growth factor receptor 2 (Homo sapiens) (UniProt P35968). As to conditions: at 1 µM.
For another assay, the system named is HUVEC. Description: Antiangiogenic activity against HUVEC cells assessed as inhibition of VEGF-induced tube formation after 8 hrs by microscopic analysis. The following applies: Homo sapiens. The assay is classed as functional, cell-based. The gist of the method:
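HUVECs trypsinized and seeded on Matrigel (polymerized 1 h, 37 °C) at 10^5 cells/well, incubated with compound at 0.1, 1 and 10 µg/mL for 8 h at 37 °C in CO2 until tube networks formed; Pazopanib as positive control. Morphology imaged in five random fields per well; experiment repeated 3 times.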

For assay [5], the species on record is Danio rerio. Description: Antiangiogenic activity against transgenic zebra fish embryos expressing green fluorescence protein assessed as inhibition of intersegmental vessel formation at 10 to 100 uM after 24 hrs by confocal fluorescence microscopy. The assay is classed as functional, organism-based. The gist of the method:
(§2)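 Tg(flk1:GFP) embryos, dechorionated one day post-fertilization, 10 per well in 3 mL assay solution with 0.1% PTU added; compounds at 10, 50, 100 µM, 0.2% DMSO as vehicle control, vatalanib as positive control; 28 °C. ISV formation scored by confocal microscopy (50- and 100-fold) after 24 h treatment; repeated at least three times.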

Assay [6] deals with Fibroblast growth factor receptor 1 (Homo sapiens) (UniProt P11362). Description: Inhibition of human recombinant FGFR1 at 1 uM after 50 mins by microtiter plate based luciferase reporter gene assay. (Reporter assays use an easily measured gene product as a stand-in for the process of interest.)
Sequence of Fibroblast growth factor receptor 1 (Homo sapiens) (P11362 22-822 limits assumed): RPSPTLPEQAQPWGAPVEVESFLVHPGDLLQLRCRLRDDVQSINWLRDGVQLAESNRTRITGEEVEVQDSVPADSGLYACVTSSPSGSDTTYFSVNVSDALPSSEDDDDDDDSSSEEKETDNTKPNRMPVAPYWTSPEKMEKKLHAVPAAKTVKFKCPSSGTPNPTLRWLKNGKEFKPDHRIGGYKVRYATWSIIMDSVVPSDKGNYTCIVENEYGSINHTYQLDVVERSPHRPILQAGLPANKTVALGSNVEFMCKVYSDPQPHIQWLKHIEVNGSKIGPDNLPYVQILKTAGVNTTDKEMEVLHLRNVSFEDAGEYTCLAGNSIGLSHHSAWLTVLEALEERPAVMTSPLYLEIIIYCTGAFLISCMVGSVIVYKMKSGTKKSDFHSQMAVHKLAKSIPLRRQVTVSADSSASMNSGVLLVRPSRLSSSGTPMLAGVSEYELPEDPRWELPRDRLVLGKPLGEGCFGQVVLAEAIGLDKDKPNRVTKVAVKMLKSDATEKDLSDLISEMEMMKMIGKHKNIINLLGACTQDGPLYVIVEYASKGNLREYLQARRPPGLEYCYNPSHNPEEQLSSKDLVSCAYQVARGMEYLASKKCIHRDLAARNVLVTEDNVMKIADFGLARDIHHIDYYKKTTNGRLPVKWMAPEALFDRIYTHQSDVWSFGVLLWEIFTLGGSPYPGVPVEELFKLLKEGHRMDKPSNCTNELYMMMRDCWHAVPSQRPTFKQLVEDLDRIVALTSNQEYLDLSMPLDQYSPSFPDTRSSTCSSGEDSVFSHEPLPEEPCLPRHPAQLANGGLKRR
The species named for assay [7] is Danio rerio. Description: Antiangiogenic activity against transgenic zebra fish embryos expressing green fluorescence protein assessed as inhibition of intersegmental vessel formation at 100 uM after 24 hrs by confocal fluorescence microscopy. The assay is classed as functional, organism-based. The essentials:
as §2

The source made the active and inactive calls. The calls are words filed in the database; no cut-off is given here.

Sequence of Vascular endothelial growth factor receptor 2 (Homo sapiens) (P35968 whole entry): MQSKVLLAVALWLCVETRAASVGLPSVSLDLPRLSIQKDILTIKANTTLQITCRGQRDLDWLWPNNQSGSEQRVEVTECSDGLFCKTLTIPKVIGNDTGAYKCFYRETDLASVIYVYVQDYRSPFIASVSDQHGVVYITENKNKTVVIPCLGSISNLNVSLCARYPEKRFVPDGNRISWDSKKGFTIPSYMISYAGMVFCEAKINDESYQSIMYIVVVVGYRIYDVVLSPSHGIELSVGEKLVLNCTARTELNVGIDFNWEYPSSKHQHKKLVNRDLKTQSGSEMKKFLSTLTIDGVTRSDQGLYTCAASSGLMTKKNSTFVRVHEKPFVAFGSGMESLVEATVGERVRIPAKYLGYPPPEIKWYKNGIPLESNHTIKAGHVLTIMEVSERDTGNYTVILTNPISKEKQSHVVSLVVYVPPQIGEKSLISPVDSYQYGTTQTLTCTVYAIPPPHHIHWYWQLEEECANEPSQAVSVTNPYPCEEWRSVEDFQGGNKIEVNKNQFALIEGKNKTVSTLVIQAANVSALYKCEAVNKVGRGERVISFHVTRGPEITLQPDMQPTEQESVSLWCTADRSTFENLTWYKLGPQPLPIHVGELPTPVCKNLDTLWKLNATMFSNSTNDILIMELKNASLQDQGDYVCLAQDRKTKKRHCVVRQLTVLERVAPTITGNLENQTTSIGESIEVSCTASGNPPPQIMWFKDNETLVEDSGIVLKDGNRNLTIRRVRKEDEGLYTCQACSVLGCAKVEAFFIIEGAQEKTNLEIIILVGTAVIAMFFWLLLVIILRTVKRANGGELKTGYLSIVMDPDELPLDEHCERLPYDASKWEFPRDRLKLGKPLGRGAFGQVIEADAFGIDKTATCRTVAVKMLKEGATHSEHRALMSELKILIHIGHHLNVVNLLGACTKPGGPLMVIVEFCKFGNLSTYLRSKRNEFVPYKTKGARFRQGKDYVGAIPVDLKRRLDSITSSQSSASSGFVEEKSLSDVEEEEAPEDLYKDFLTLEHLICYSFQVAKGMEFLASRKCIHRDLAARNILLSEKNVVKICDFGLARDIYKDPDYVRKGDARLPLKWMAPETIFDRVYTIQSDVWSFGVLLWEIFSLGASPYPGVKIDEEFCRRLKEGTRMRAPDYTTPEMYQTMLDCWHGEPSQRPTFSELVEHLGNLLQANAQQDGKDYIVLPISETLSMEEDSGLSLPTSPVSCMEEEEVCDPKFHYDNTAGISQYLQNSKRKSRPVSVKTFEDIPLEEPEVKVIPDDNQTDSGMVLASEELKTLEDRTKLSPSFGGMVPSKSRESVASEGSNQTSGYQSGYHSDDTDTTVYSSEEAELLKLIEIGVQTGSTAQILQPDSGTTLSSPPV

A word on the IC50: it is the concentration at which inhibition is half-maximal. For the compound `Cc1ccccc1NC(=O)Cn1c(=O)c(/C=C\c2ccncc2)nc2ccccc21`, the IC50 was 69.7 µM in [1]; > 100 µM in the assay on K562; > 100 µM in the assay on HeLa; > 100 µM in [2]; > 100 µM in [3]; > 100 µM in the assay with MCF7.
On to `Cc1nc2ccccc2nc1OCC(=O)Nc1ccc(Cl)cc1`, for which the IC50 is > 100 µM in assay [1]; > 100 µM in the assay on K562; > 100 µM with HeLa; 68 µM in assay [2]; > 100 µM in assay [3]; > 100 µM in the assay with MCF7.
Regarding `Cc1nc2ccccc2n(CC(=O)Nc2ccc(F)cc2)c1=O`, the IC50 in assay [1] is > 100 µM; in the assay on K562, > 100 µM; in the assay with HeLa, 55.5 µM; in assay [2], > 100 µM; in assay [3] it was > 100 µM; with MCF7, > 100 µM.
A word on the inhibition: it is the drop in the measured response relative to a control, in per cent. In the case of `O=C(Cn1c(=O)c(/C=C\c2ccncc2)nc2ccccc21)Nc1ccc(F)cc1`, the IC50 in [1] is > 100 µM; in the assay on K562, > 100 µM; in the assay on HeLa, > 100 µM; in [2], 59.9 µM; in assay [3], > 100 µM; with MCF7 it was 49 µM. Also, the inhibition in [4] was 6%; in the assay with HUVEC, “Dose-dependent effect”; in [6], 2%. Also, in the assay filed under Danio rerio [5], the inhibition entry was “inactive”.
Consider `Cc1ccc(C(=O)Nc2ccc(Cn3c(=O)c(C)nc4ccccc43)cc2)cc1`, for which the IC50 (in [1]; with K562; in the assay with HeLa; in assay [2]; in [3]; in the assay on MCF7) was > 100 µM in each case.
Take `COc1cc2nc(/C=C\c3ccncc3)c(=O)n(CC(=O)Nc3ccccc3)c2cc1OC`: the IC50 is 55.6 µM in assay [1]; > 100 µM in the assay on K562; > 100 µM in the assay with HeLa; > 100 µM in [2]; > 100 µM in assay [3]; > 100 µM in the assay on MCF7.
As for `O=C(COc1nc2ccccc2nc1/C=C\c1ccncc1)Nc1ccc(Cl)cc1`, the IC50 was > 100 µM in [1]; 49.9 µM with K562; > 100 µM with HeLa; > 100 µM in assay [2]; > 100 µM in assay [3]; > 100 µM in the assay with MCF7. Further, the inhibition in [4] is 37%; with HUVEC it was “Dose-dependent effect”; in assay [6] it was 0%. The inhibition result in the assay filed under Danio rerio [5] is “Active”.
For the compound `O=C(Cn1c(=O)c(/C=C\c2ccncc2)nc2ccccc21)Nc1ccccc1`, the IC50 in assay [1] was > 100 µM; in the assay on K562, 55.5 µM; in the assay on HeLa it was > 100 µM; in assay [2], > 100 µM; in assay [3] it was > 100 µM; in the assay with MCF7 it was > 100 µM.
As to `Cc1ccc(Nc2nccc(N(C)c3ccc4c(C)n(C)nc4c3)n2)cc1S(N)(=O)=O` [PAZOPANIB], the IC50 is 50.2 µM in assay [1]; 89.3 µM in the assay with K562; > 100 µM in the assay on HeLa; > 100 µM in assay [2]; > 100 µM in assay [3]; 76.8 µM in the assay on MCF7.
Turning to `Cc1nc2ccccc2n(CC(=O)Nc2ccc(Cl)cc2)c1=O`, the IC50 was 40.2 µM in assay [1]; > 100 µM in the assay with K562; > 100 µM in the assay with HeLa; > 100 µM in [2]; > 100 µM in assay [3]; > 100 µM in the assay with MCF7. Besides, the inhibition in [4] is 19%; in the assay with HUVEC, “Dose-dependent effect”; in [6] it was 0%. The inhibition entry in the assay filed under Danio rerio [7] was “Active”.
As for `O=C(Cn1c(=O)c(/C=C\c2ccncc2)nc2ccccc21)Nc1ccc(Cl)cc1`, the IC50 is > 100 µM in assay [1]; 50.4 µM in the assay on K562; > 100 µM in the assay with HeLa; > 100 µM in assay [2]; > 100 µM in [3]; > 100 µM in the assay on MCF7. Besides, the inhibition in assay [4] was 44%; in the assay on HUVEC, “Dose-dependent effect”; in the assay listed under Danio rerio [5], “Dose-dependent effect”; in assay [6], 5%.
On to `COc1ccc(NC(=O)Cn2c(=O)c(/C=C\c3ccncc3)nc3ccccc32)cc1OC`, for which the IC50 is > 100 µM in assay [1]; 55.2 µM in the assay on K562; > 100 µM in the assay on HeLa; > 100 µM in assay [2]; > 100 µM in assay [3]; > 100 µM with MCF7.
Turning to `O=C(Cn1c(=O)c(/C=C\c2ccncc2)nc2ccccc21)Nc1ccc(Cl)c(Cl)c1`, the IC50 was > 100 µM in [1]; > 100 µM in the assay with K562; > 100 µM in the assay on HeLa; > 100 µM in assay [2]; > 100 µM in [3]; 47.6 µM in the assay with MCF7. For the same compound, the inhibition in [4] is 56%; in the assay with HUVEC, “Dose-dependent effect”; in the assay filed under Danio rerio [5], “Dose-dependent effect”; in assay [6], 8%.
With `Cc1ccc(NC(=O)COc2nc3ccccc3nc2C)cc1`, the concentration for half-maximal inhibition (IC50) in [1] was > 100 µM; in the assay on K562, > 100 µM; in the assay with HeLa it was 74.6 µM; in assay [2] it was > 100 µM; in assay [3], > 100 µM; with MCF7, > 100 µM.
For `Cc1ccc(NC(=O)COc2nc3ccccc3nc2/C=C\c2ccncc2)cc1`, the IC50 is > 100 µM in assay [1]; > 100 µM in the assay with K562; > 100 µM in the assay with HeLa; > 100 µM in assay [2]; > 100 µM in [3]; 60.2 µM with MCF7.
For `Cc1nc2ccccc2n(Cc2ccc(NC(=O)c3ccc(Cl)cc3)cc2)c1=O`, the IC50 in [1] was > 100 µM; in the assay on K562, > 100 µM; in the assay with HeLa, > 100 µM; in assay [2], 39.6 µM; in [3], > 100 µM; in the assay with MCF7, 47.6 µM.

The record behind these values is ChEMBL document CHEMBL3774355, “Quinoxalinone (Part II). Discovery of (Z)-3-(2-(pyridin-4-yl)vinyl)quinoxalinone derivates as potent VEGFR-2 kinase inhibitors” (Bioorg Med Chem, 2016).
